In ChEMBL document CHEMBL1933063, “Investigation of chalcones and benzochalcones as inhibitors of breast cancer resistance protein” (Bioorg Med Chem, 2012):
Active and inactive are the calls of the source. No cut-off for these calls is given here.

Legend:
[1] = tested on: MCF7/MX; experiment: Potentiation of mitoxantrone anticancer activity against human MCF7/MX cells at 5 uM after 72 hrs by MTT assay; assay type: functional, cell-based
In short: (§1)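 Cells seeded (1250/well MDCK, 10,000/well MCF-7) and left 6 h at 37 °C, 5% CO2. Mitoxantrone or SN-38 dose range added with or without three concentrations of modulator, then 72 h incubation. MTT added for 1 h, cells lysed in DMSO, absorbance read at 544 nm minus 710 nm. EC50 derived; parental cells as controls; three independent experiments.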

[2] = molecular target: Multidrug resistance-associated protein 1 (Homo sapiens, UniProt P33527); experiment: Inhibition of MRP1 overexpressed in human 2008 MRP1 cells assessed as calcein AM accumulation at 10 uM by fluorimetry; assay type: cell-based; details: human, 2008, 10 µM
In short: (§2)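 Calcein AM accumulation in A2780adr (P-gp) or 2008 MRP1 cells. Cells washed in Krebs-HEPES buffer, about 30,000 per well, preincubated 30 min with compound at 10 µM final. Calcein AM then added. Fluorescence (ex 485, em 520 nm) read every 60 s up to 90 min at 37 °C. Expressed as percent of vehicle control; n = 3.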

[3] = molecular target: ATP-dependent translocase ABCB1 (Homo sapiens, UniProt P08183); experiment: Inhibition of MDR1 in human A2780adr cells assessed as calcein AM accumulation at 10 uM by fluorimetry; assay type: cell-based; details: a2780 adr; in short: as §2
[4] = molecular target: T1, Broad substrate specificity ATP-binding cassette transporter ABCG2 (Homo sapiens, UniProt Q9UNQ0); experiment: Inhibition of BCRP in human MCF7/MX cells assessed as Hoechst 33342 accumulation preincubated for 30 mins by Fluorometry; assay type: cell-based; details: read-out: IC50
T1 sequence (Q9UNQ0 whole entry): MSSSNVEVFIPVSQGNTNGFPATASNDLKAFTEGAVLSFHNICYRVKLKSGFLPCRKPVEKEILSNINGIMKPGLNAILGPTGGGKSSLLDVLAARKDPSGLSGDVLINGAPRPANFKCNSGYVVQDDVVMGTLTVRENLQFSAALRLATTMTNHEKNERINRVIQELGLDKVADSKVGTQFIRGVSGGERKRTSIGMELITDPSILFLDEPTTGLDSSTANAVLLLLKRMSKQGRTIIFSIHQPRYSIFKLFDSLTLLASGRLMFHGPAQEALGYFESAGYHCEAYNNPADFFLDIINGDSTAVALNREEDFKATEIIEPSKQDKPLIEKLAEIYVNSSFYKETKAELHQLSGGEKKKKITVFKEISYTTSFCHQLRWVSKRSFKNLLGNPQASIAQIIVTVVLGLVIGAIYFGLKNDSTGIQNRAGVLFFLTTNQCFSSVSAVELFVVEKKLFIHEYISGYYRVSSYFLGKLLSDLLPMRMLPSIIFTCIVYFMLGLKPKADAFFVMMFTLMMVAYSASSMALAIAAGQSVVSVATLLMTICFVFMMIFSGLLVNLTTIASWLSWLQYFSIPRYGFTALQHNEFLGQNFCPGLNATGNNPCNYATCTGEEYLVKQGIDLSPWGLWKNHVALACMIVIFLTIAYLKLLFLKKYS
In short: (§3)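 Cells washed three times in Krebs-HEPES buffer, about 20,000 per well, preincubated with test compound at varied concentrations for 30 min at 37 °C, 5% CO2. Hoechst 33342 then added (final 1 µM). Fluorescence (ex 355, em 460 nm) read every 60 s up to 120 min at 37 °C. KHB background subtracted, 100–109 min mean plotted, four-parameter logistic fit; ≥3 independent experiments.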

[5] = tested on: MCF7/MX; experiment: Potentiation of mitoxantrone anticancer activity against human MCF7/MX cells at 3 uM after 72 hrs by MTT assay; assay type: functional, cell-based; in short: as §1
[6] = tested on: MCF7/MX; experiment: Potentiation of mitoxantrone anticancer activity against human MCF7/MX cells at 1 uM after 72 hrs by MTT assay; assay type: functional, cell-based; in short: as §1
[7] = molecular target: T1, Broad substrate specificity ATP-binding cassette transporter ABCG2; experiment: Inhibition of human BCRP expressed in MDCK2 cells assessed as Hoechst 33342 accumulation preincubated for 30 mins by fluorimetry; assay type: cell-based, MDCK-II; details: read-out: IC50; in short: as §3

Sequence of Multidrug resistance-associated protein 1 (P33527 whole entry): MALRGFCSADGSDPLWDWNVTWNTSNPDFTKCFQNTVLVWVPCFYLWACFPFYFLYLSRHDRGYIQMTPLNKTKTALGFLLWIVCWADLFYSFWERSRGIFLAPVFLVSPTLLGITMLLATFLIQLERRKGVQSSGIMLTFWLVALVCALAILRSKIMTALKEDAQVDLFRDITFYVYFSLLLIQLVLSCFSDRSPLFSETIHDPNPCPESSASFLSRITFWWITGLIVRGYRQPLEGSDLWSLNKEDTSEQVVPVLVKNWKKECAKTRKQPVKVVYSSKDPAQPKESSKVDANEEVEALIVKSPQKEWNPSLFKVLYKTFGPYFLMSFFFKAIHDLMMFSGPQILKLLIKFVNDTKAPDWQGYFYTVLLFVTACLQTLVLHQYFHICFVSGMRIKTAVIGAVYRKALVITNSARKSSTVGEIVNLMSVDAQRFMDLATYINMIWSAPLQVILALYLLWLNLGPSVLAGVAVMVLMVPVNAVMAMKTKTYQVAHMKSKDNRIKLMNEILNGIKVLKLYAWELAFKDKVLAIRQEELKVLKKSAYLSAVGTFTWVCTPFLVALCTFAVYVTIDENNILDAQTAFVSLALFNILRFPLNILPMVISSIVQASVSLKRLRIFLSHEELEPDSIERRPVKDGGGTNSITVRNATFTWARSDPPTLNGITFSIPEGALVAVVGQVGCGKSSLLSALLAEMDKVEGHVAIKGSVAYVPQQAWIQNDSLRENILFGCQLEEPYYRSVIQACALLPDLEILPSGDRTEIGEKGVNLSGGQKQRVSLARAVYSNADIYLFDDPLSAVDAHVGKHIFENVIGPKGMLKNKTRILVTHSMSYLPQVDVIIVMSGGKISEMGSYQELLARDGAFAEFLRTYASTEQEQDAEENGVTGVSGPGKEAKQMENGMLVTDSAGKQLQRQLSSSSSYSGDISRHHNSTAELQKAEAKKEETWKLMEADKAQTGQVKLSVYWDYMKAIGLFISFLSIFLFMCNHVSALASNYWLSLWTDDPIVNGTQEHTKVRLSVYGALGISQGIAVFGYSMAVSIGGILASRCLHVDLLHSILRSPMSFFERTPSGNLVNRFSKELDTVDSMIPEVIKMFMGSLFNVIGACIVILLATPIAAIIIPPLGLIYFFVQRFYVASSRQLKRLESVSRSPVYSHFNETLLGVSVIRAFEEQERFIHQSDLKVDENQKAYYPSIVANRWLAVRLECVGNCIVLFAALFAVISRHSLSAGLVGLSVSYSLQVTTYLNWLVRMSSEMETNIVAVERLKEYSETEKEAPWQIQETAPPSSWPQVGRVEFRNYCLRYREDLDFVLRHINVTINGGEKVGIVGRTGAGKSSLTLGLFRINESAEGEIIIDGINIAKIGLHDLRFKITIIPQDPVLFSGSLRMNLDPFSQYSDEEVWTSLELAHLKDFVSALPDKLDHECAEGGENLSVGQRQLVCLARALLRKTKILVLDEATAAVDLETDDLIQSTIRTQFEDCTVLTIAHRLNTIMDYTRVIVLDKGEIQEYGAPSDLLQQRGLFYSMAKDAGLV
Sequence of ATP-dependent translocase ABCB1 (P08183 whole entry): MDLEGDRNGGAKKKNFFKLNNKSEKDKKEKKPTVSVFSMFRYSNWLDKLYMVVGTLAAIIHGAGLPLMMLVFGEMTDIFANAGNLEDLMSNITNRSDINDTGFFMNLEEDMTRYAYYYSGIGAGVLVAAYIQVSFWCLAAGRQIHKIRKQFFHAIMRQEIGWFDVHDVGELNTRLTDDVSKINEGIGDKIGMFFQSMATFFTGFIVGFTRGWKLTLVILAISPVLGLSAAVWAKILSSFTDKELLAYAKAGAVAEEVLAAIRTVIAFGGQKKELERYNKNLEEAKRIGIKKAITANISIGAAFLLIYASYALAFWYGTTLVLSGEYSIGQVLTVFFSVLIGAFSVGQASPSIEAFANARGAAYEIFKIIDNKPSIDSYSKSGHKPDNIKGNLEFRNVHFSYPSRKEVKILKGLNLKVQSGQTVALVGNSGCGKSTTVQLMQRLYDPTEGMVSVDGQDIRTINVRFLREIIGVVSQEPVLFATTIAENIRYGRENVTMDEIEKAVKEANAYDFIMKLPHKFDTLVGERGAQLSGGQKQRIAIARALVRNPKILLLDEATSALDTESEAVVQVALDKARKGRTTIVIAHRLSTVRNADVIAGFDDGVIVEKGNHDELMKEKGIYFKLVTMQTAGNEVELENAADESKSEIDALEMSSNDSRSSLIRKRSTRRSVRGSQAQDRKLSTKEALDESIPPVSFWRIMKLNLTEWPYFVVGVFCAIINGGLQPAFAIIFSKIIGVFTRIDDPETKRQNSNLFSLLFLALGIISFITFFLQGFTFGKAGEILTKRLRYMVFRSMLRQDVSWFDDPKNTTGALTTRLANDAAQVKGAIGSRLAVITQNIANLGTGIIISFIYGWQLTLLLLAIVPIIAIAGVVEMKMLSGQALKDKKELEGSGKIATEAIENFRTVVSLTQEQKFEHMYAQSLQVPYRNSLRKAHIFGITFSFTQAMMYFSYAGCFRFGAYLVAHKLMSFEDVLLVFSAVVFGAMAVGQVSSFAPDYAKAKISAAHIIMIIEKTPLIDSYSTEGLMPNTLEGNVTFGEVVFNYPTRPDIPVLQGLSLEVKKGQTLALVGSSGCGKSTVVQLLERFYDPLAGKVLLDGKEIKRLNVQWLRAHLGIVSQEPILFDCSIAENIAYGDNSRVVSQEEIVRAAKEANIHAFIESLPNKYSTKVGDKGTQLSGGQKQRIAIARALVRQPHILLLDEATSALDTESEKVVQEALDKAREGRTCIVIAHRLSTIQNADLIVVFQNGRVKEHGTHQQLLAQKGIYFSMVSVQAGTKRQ

inhibition (INH) [2]: Not Active | inhibition (INH) [3]: Active | IC50 [4]: 750 nM | IC50 [7]: 530 nM
SMILES: COc1cc(O)c(C(=O)/C=C/c2ccc(OC)c(OC)c2)c(OC)c1
Activity [1]: Active | Activity [5]: Active | Activity [6]: Active
